TAG inh = reduces triacylglycerol accumulation in H9c2 cells. Nile Red lipid (TAG) fluorescence; cells loaded with 200 µM oleic acid. inhibition, % at 12.5 µM. 230,000 compounds, 0.66% hits. AID 651582;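 active = pattern-corrected inhibition of lipid staining of at least 50% with the nuclear-stain viability signal not falling by more than 50%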;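 also: 0% = DMSO wells and 100% = triacsin C control wells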
Lipid droplet = hepatic lipid droplet formation modulation. AML12 mouse hepatocytes, oleate lipid droplets, BODIPY imaging. inhibition, % at 6.5 µM. 240,000 compounds, 0.4% hits. AID 1656;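 active = lipid droplet intensity inhibited by at least 50%, with more than 500 cells counted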
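Test system: AML12 mouse liver cells; schedule: overnight exposure; technique: high-content imaging of BODIPY-stained droplets and DAPI nuclei; read-out: % inhibition of corrected integrated BODIPY droplet signal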
GSK3A inh = human GSK-3 alpha kinase inhibition | inhibition, % at 10 µM | P49840 | 320,000 compounds, 0.1% hits | ADP-Glo luminescence, 60 min;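 active = more than half of replicates show inhibition above 20%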;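 also: GST-tagged GSK-3 alpha with peptide substrate and 25 µM ATP; 0% = DMSO neutral wells and 100% = GW8510 positive control wells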
GSK3beta inhib = inhibitors of human GSK3beta kinase | AID 2097 | 300,000 compounds, 0.038% hits | activity score (negative = inhibition), % at 10 µM | GST-GSK3beta kinase, ADP-Glo luminescence, 60 min; active compounds read low;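 active = more than half of replicate wells score below -50%, meaning over 50% inhibition versus plate controls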;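 also: 0% = median DMSO wells and -100% = median GW8510 positive control wells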
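Test system: GST-tagged human GSK3beta kinase, cell-free; evaluation: activity score scaled between in-plate DMSO and GW8510 controls; measured by: ADP-Glo luminescence; incubation: 60 min reaction, RT; benchmarks: DMSO and 20 µM GW8510; reagent: peptide substrate plus 25 µM ATP (final); medium: Tris/MgCl2 kinase buffer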
LANA-H2B inh = blocks KSHV LANA binding to histone H2A/H2B; Q9QR71; cell-free LANA-H2A/H2B peptide, fluorescence polarization; inhibition, % (test concentration not listed); 320,000 compounds, 0.6% hits; in the data active = inhibition mostly above about 10%, no sharp cut-off; inactive = mostly below about 6.7%
STK33 inh = human STK33 kinase inhibition; Q9BYT3; 320,000 compounds, 0.073% hits; purified STK33, MBP phosphorylation, ADP-Glo luminescence; inhibition, % at 10 µM; AID 2661;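 active = inhibition at or above 25%, using the most active replicate where run in duplicate; inactive = inhibition below 25%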
Target sequence (Q9BYT3 whole entry, looked up): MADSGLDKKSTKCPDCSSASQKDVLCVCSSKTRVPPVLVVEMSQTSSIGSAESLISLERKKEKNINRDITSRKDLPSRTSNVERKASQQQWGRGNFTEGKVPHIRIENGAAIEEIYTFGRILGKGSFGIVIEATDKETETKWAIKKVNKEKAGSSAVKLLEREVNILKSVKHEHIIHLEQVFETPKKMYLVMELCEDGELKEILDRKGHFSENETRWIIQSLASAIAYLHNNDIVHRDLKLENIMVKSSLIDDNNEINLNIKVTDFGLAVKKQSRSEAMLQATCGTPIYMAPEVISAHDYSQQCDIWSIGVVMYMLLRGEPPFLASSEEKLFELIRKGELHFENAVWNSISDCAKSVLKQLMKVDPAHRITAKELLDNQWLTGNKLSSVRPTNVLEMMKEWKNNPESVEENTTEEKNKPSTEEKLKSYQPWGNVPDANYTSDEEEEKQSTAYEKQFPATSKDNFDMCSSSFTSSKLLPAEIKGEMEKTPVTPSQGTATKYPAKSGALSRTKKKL
* = called active by the depositor; ? = inconclusive; . = not tested or not shown; + = active, no number. Rows were chosen to be rich in hits. Some 1.3% of all compounds tested hit in one or more screens of this group.

SMILES	TAG inh	Lipid droplet	GSK3A inh	GSK3beta inhib	LANA-H2B inh	STK33 inh
CCO[C@@H]1OC(C(=O)N2CCN(Cc3ccc4c(c3)OCO4)CC2)=C[C@H](c2csc3ccccc23)[C@H]1CCCO	-1.1	-3.2	1.6	4.1	13.8*	1.3
Cc1c(NC(=O)c2ccc(COc3ccc4ccccc4c3)o2)c(=O)n(-c2ccccc2)n1C	.	.	2.7	-1.1	-3.2	-2.3
Cn1c(NC(=O)c2cccnc2)nc2ccccc21	6.9	10.0	2.7	1.7	-2.8	14.1
CSCCC(NS(=O)(=O)c1ccc2ccccc2c1)C(=O)O (centres undefined)	-10.7	11.3	-1.8	2.8	27.5*	-2.9
COC(CNC(=O)C(=O)NCC1OCCN1C(=O)c1ccc(Cl)cc1)OC (centres undefined)	-1.4	-0.5	-1.3	-1.3	11.2*	-1.0
CC(C)c1ccc(NC(=O)C(c2ccccc2)N2CCN(C(=O)c3ccco3)CC2)cc1 (centres undefined)	-16.5	.	-1.2	-3.2	1.9	0.7
COc1ccc(OC)c(NC(=O)CC2(CC(=O)O)CCCC2)c1	.	7.6	-1.8	1.7	19.5*	2.6
O=C(N1CCN(c2ccccn2)CC1)N1c2ccccc2Sc2ccccc21	57.6*	-117.3	-2.3	-3.0	3.3	-1.4
COc1ccc(C)cc1S(=O)(=O)N1CCN(C(=O)c2ncoc2-c2ccccc2C)CC1	.	-10.2	-1.5	-0.8	-0.7	-0.9
CCN(CC)c1ccc(S(=O)(=O)N2CCOCC2)cc1NC(=O)CN1CCc2ccccc2C1	-4.3	-10.9	-1.2	1.2	32.7*	-0.7
CC(C(=O)Nc1ccccc1)N1CCN(C(=O)c2ccco2)CC1 (centres undefined)	7.1	.	-2.0	.	68.1*	0.2
O=C(CSCc1cc(=O)[nH][nH]1)Nc1ccc(F)cc1	-2.7	0.0	0.5	-1.0	18.5*	-0.1
COc1ccc(CNC(=O)CCCCCn2c(SCC#N)nc3cc4c(cc3c2=O)OCO4)cc1	.	56.3*	-0.4	0.9	-0.5	-0.2
O=C(O)c1ccccc1C(=O)NCc1ccc(F)cc1	.	.	.	1.1	19.7*	-1.8
CC(C)C(=O)Nc1nnc(CCN2CCOCC2)s1	-6.4	.	.	3.0	17.6*	-0.2
CCCOc1ccc(C(=O)CCN2CCCCC2)cc1	-4.0	.	.	-16.3	-7.2	-0.8
COc1ccccc1N1CCN(C2CC(=O)N(c3ccccc3)C2=O)CC1 (centres undefined)	9.2	11.9	0.0	3.8	-3.1	-1.4
COc1ccccc1N1CCN(C(=O)c2ccco2)CC1	.	3.4	-2.8	-2.1	16.5*	-0.5
O=S(=O)(NC1CCCCC1Sc1ncccn1)c1ccccc1 (centres undefined)	.	-14.5	-1.1	-6.5	12.7*	-1.5
COc1ccccc1N1CCN(C(=O)C(C)NC(=O)c2ccco2)CC1 (centres undefined)	2.2	.	-0.1	.	-5.0	-0.8
CCCCN(C)CC(O)Cn1cc(/C=C/C(=O)c2cccs2)c2ccccc21 (centres undefined)	.	3.9	1.6	1.2	+	10.5
COCCNCC(O)CON=C1c2ccccc2-c2ccccc21 (centres undefined)	6.2	4.7	-0.4	-1.3	-3.4	-1.2
COC(=O)c1cc(NC(=O)c2cc3ccccc3o2)cc(C(=O)OC)c1	.	-4.8	-1.8	-1.7	16.4*	-0.1
O=C(O)c1cc(N/N=C/c2c(O)ccc3ccccc23)ccc1Cl	.	-26.7	2.8	0.6	7.3	43.5*
Cc1c(C2(O)CCCCC2)[nH]c2ccc(C(F)(F)F)cc12	-17.3	.	-1.9	.	1.3	4.2
SMILES	TAG inh	Lipid droplet	GSK3A inh	GSK3beta inhib	LANA-H2B inh	STK33 inh
CCC1(C)NC(=O)N(CC(=O)Nc2sc3c(c2C(N)=O)CCC3)C1=O (centres undefined)	-28.4	.	58.3*	-32.8	8.0	2.0
N#Cc1cc(Oc2ccc3ccccc3c2)c(-n2nnc3ccccc32)cc1C#N	.	14.2	-0.9	1.5	-8.9	1.7
O=C(C1CCN(S(=O)(=O)c2cnc[nH]2)CC1)N1CCN(c2ncccn2)CC1	-9.4	3.6	0.0	-1.9	17.2*	-0.3
Cc1ccc2c(c1)N(S(=O)(=O)c1cc(-c3onc(C)c3C)ccc1C)CCO2	.	-12.3	-2.8	2.9	6.3	1.0
Oc1cc(-c2ccc(N3CCCCC3)nc2)cc2cccnc12	104.0*	.	-28.1	.	-0.3	-1.1
CC(=O)c1ccc(N=Nc2ccc(N(C)C)cc2)cc1	.	16.1	0.4	-1.0	-0.1	-0.3
Nc1nc(NCC2CCCO2)nc(Nc2ccccc2)c1[N+](=O)[O-] (centres undefined)	.	10.9	10.1	2.3	4.5	0.0
CN(Cc1c(F)cccc1Cl)C(=O)CCc1c[nH]c2ccccc12	.	-28.3	3.1	-2.1	-3.9	-0.5
CC(C)N(CCO)Cc1nc(C(c2ccccc2)c2ccccc2)no1	.	-1.0	-5.3	2.4	3.7	-0.1
NC(=O)COc1ccc(Nc2nnc(-c3ccc(O)cc3)c3ccccc23)cc1	5.5	1.6	-1.2	-3.3	18.8*	1.0
COc1ccccc1N1CCN(C(=O)C(Sc2ccccc2)c2ccccc2)CC1 (centres undefined)	10.9	8.4	-0.4	1.4	1.0	-0.5
CCOc1ccc(/C=N/OCC(=O)Nc2ccc3c(c2)OCO3)cc1	-2.4	1.2	-1.7	3.8	-2.4	1.4
CCN(CC)S(=O)(=O)c1ccc(C)c(NC(=O)COC(=O)[C@@H]2CCCN2C(=O)c2cccs2)c1	-15.1	-5.9	-2.6	1.9	14.8*	0.4
COc1ccc(NC(=O)Cc2ccccc2)cn1	-18.3	1.5	-2.5	-2.4	9.0	-0.6
Cc1cnc(NC(=O)c2ccc(OCC3CCCO3)cc2)s1 (centres undefined)	-3.7	-5.1	-0.1	-0.6	4.9	8.5
COc1ccc(NC(=O)CCN2C(=O)c3ccccc3C2=O)c(OC)c1	.	-12.8	-1.5	0.1	-2.3	-1.0
CCOC(=O)C1CCN(C(=O)Cn2cnc3sc(C)c(S(=O)(=O)N4CCC(C)CC4)c3c2=O)CC1	.	22.9	-1.4	0.6	-6.7	0.3
O=C1OCC2=C1C(c1ccc(F)cc1)c1cc3c(cc1N2)OCCO3 (centres undefined)	59.8*	?	.	.	.	.
c1ccc(CSC2=NNC(c3ccccn3)S2)cc1 (centres undefined)	66.5*	-37.4	1.0	0.5	-2.9	-1.0
COCCOC(=O)c1[nH]c2c(c1C)C(=O)CC(c1ccc(N(C)C)cc1)C2 (centres undefined)	25.8	-16.2	2.2	0.0	-1.0	-1.8
CCC(=O)Nc1cc(-c2nn(C)c(=O)c3ccccc23)ccc1N1CCOCC1	3.4	5.4	0.5	0.7	1.7	-0.8
Cc1ccc(OCC(=O)N(C)CC(=O)Nc2ccc(Cl)c(C(F)(F)F)c2)c([N+](=O)[O-])n1	-14.1	.	-0.8	.	104.8*	1.2
Cc1cc(C(F)(F)F)cc(NNC(=O)NC(=O)c2ccccc2Cl)n1	-11.2	6.1	-0.5	-3.7	8.0	-1.3
CCN(CC)S(=O)(=O)c1ccc(N2CC(C(=O)NCCc3c[nH]c4ccccc34)CC2=O)cc1 (centres undefined)	-3.5	.	.	.	.	.
CN(C)C1(CNC(=O)C2CCC(=O)N(Cc3ccc(Cl)cc3)C2)CCCCC1 (centres undefined)	.	-23.3	10.9	.	11.2*	4.0
c1ccc(-c2ccccc2OCCCN2CCCCCC2)cc1	.	26.8	0.0	0.7	84.2*	0.3

Bioassay records from PubChem BioAssay.
